From paper PMC3561458 (Investigational new drugs, 2011)

Key:
[1] = system: advanced/metastatic solid tumors; test: Antitumor activity; format: in vivo, human
In short: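 Adults (≥18 y) with relapsed or refractory solid tumours and no standard therapy, ECOG 0–1, take the test compound as capsules orally once daily for 7 consecutive days in 2-week cycles (S1). Patients stay on study until progression, refusal or unacceptable toxicity. Disease is assessed by RECIST every 8 weeks and at study discontinuation.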

Plasma pharmacokinetics = format: in vivo, human; conditions: for AUC(0-t) / Cmax / Vd/F / half-life: human, plasma, oral; for Vd/F: Vz/F
In short: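 The test compound is given orally once daily for 7 days in 2-week cycles (S1). Plasma is sampled in cycle 1 on days 1, 2, 4, 7, 8 and 9, and in cycle 2 on days 1, 4 and 7. Cycle 1 day 1 is sampled from 30 min to 24 h after dosing and day 7 from 30 min to 96 h. Parent and metabolite are measured by validated LC-MS-MS, with calibration ranges of 0.00109–1.09 and 0.00105–1.05 μM respectively.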

[2] = system: CDK related biomarkers Cyclin A2, Cyclin B1 and Ki67; test: Pharmacodynamics: qRT-PCR on skin biopsies; format: in vivo, human; conditions: pre- vs post-treatment
CDK2/Cyclin A complex = conditions: read-out: IC50, CDK2/Cyclin A complex; cited from earlier work
CDK1 = conditions: cited from earlier work
CDK2 = conditions: cited from earlier work
CDK4 = conditions: cited from earlier work
CDK5 = conditions: cited from earlier work
CDK7 = conditions: cited from earlier work
animals = conditions: high single or repeated doses; cited from earlier work

CNC(=O)c1nn(C)c2c1C(C)(C)Cc1cnc(Nc3ccc(N4CCN(C)CC4)cc3)nc1-2 [PHA-848125AC, N,1,4,4-tetramethyl-8-{[4-(4-methylpiperazin-1-yl)phenyl]amino}-4,5-dihydro-1H-pyrazolo [4,3-h]quinazoline-3-carboxamide]
duration of stabilization ([1]; CRC patient, 150 mg/day, S1): 55.6 weeks
duration of stabilization ([1]; NSCLC patient, 200 mg/day, S1): 24.6 weeks
objective response ([1]; S1): No objective response
patients discontinued for lack of efficacy ([1]; S1 N=22): 81.8%
patients discontinued for lack of efficacy ([1]; S2 N=15): 86.7%
duration of stabilization ([1]; carcinoid patient, 180 mg/day, S2): 29.1 weeks
duration of stabilization ([1]; pancreatic adenocarcinoma patient, 180 mg/day, S2): 39.3 weeks
CL/F (Plasma pharmacokinetics; S1 50 mg/day, mean±SD, n=2): 19.7 ± 4.35 L/h
CL/F (Plasma pharmacokinetics; S1 100 mg/day, mean±SD, n=6): 13.7 ± 6.49 L/h
CL/F (Plasma pharmacokinetics; S1 200 mg/day, mean±SD, n=6): 15.2 ± 2.44 L/h
CL/F (Plasma pharmacokinetics; S1 300 mg/day, n=1): 7.78 L/h
CL/F (Plasma pharmacokinetics; S2 150 mg/day, mean±SD, n=4): 16.4 ± 6.16 L/h
CL/F (Plasma pharmacokinetics; S2 200 mg/day, mean±SD, n=3): 12.7 ± 1.60 L/h
accumulation factor after repeated administrations (Plasma pharmacokinetics; both schedules): 3
AUC(0-t) (Plasma pharmacokinetics; 50 mg/day, AUC0-24, S1 50 mg/day, Day 1, mean±SD, n=3): 2.5 ± 0.6 µM·h
AUC(0-t) (Plasma pharmacokinetics; 50 mg/day, AUC0-24, S1 50 mg/day, Day 7, mean±SD, n=3): 6.8 ± 2.2 µM·h
AUC(0-t) (Plasma pharmacokinetics; 50 mg/day, AUCt, S1 50 mg/day, Day 7, mean±SD, n=3): 11.7 ± 5.4 µM·h
Cmax (Plasma pharmacokinetics; 50 mg/day, S1 50 mg/day, Day 1, mean±SD, n=3): 0.2 ± 0.1 µM
Cmax (Plasma pharmacokinetics; 50 mg/day, S1 50 mg/day, Day 7, mean±SD, n=3): 0.4 ± 0.2 µM
Vd/F (Plasma pharmacokinetics; 50 mg/day, S1 50 mg/day, mean±SD, n=2): 707 ± 39.8 L
half-life (Plasma pharmacokinetics; 50 mg/day, t1/2,z, S1 50 mg/day, mean±SD, n=2): 25.3 ± 4.18 h
AUC(0-t) (Plasma pharmacokinetics; 100 mg/day, AUC0-24, S1 100 mg/day, Day 1, mean±SD, n=6): 6 ± 2.2 µM·h
AUC(0-t) (Plasma pharmacokinetics; 100 mg/day, AUC0-24, S1 100 mg/day, Day 7, mean±SD, n=6): 20 ± 11 µM·h
AUC(0-t) (Plasma pharmacokinetics; 100 mg/day, AUCt, S1 100 mg/day, Day 7, mean±SD, n=6): 43.4 ± 26.8 µM·h
Cmax (Plasma pharmacokinetics; 100 mg/day, S1 100 mg/day, Day 1, mean±SD, n=6): 0.4 ± 0.1 µM
Cmax (Plasma pharmacokinetics; 100 mg/day, S1 100 mg/day, Day 7, mean±SD, n=6): 1.2 ± 0.5 µM
Vd/F (Plasma pharmacokinetics; 100 mg/day, S1 100 mg/day, mean±SD, n=6): 840 ± 550 L
half-life (Plasma pharmacokinetics; 100 mg/day, t1/2,z, S1 100 mg/day, mean±SD, n=6): 42.9 ± 15.9 h
AUC(0-t) (Plasma pharmacokinetics; 150 mg/day, AUC0-24, S1 150 mg/day, Day 1, mean±SD, n=6): 8.8 ± 2.6 µM·h
AUC(0-t) (Plasma pharmacokinetics; 150 mg/day, AUC0-24, S1 150 mg/day, Day 7, mean±SD, n=6): 25 ± 8.6 µM·h
AUC(0-t) (Plasma pharmacokinetics; 150 mg/day, AUC0-24, S2 150 mg/day, Day 1, mean±SD, n=4): 7.2 ± 2.8 µM·h
AUC(0-t) (Plasma pharmacokinetics; 150 mg/day, AUC0-24, S2 150 mg/day, Day 18, mean±SD, n=4): 23 ± 9.5 µM·h
AUC(0-t) (Plasma pharmacokinetics; 150 mg/day, AUCt, S1 150 mg/day, Day 7, mean±SD, n=6): 46.5 ± 19.4 µM·h
AUC(0-t) (Plasma pharmacokinetics; 150 mg/day, AUCt, S2 150 mg/day, Day 18, mean±SD, n=4): 54.6 ± 25.1 µM·h
Cmax (Plasma pharmacokinetics; 150 mg/day, S1 150 mg/day, Day 1, mean±SD, n=6): 0.7 ± 0.2 µM
Cmax (Plasma pharmacokinetics; 150 mg/day, S1 150 mg/day, Day 7, mean±SD, n=6): 1.5 ± 0.5 µM
Cmax (Plasma pharmacokinetics; 150 mg/day, S2 150 mg/day, Day 1, mean±SD, n=4): 0.4 ± 0.1 µM
Cmax (Plasma pharmacokinetics; 150 mg/day, S2 150 mg/day, Day 18, mean±SD, n=4): 1.2 ± 0.3 µM
Vd/F (Plasma pharmacokinetics; 150 mg/day, S2 150 mg/day, mean±SD, n=4): 1010 ± 456 L
half-life (Plasma pharmacokinetics; 150 mg/day, t1/2,z, S1 150 mg/day, mean±SD, n=6): 33.1 ± 9.53 h
half-life (Plasma pharmacokinetics; 150 mg/day, t1/2,z, S2 150 mg/day, mean±SD, n=4): 43.1 ± 10.7 h
AUC(0-t) (Plasma pharmacokinetics; 180 mg/day, AUC0-24, S2 180 mg/day, Day 1, mean±SD, n=4): 7 ± 2.1 µM·h
AUC(0-t) (Plasma pharmacokinetics; 180 mg/day, AUC0-24, S2 180 mg/day, Day 18, mean±SD, n=4): 17 ± 8.8 µM·h
AUC(0-t) (Plasma pharmacokinetics; 180 mg/day, AUCt, S2 180 mg/day, Day 18, mean±SD, n=4): 35.1 ± 26.3 µM·h
Cmax (Plasma pharmacokinetics; 180 mg/day, S2 180 mg/day, Day 1, mean±SD, n=4): 0.5 ± 0.2 µM
Cmax (Plasma pharmacokinetics; 180 mg/day, S2 180 mg/day, Day 18, mean±SD, n=4): 1.1 ± 0.5 µM
half-life (Plasma pharmacokinetics; 180 mg/day, t1/2,z, S2 180 mg/day, mean±SD, n=4): 23.5 ± 8.42 h
AUC(0-t) (Plasma pharmacokinetics; 200 mg/day, AUC0-24, S1 200 mg/day, Day 1, mean±SD, n=6): 9.6 ± 3.6 µM·h
AUC(0-t) (Plasma pharmacokinetics; 200 mg/day, AUC0-24, S1 200 mg/day, Day 7, mean±SD, n=6): 29 ± 4.5 µM·h
AUC(0-t) (Plasma pharmacokinetics; 200 mg/day, AUC0-24, S2 200 mg/day, Day 1, mean±SD, n=3): 12 ± 6.3 µM·h
AUC(0-t) (Plasma pharmacokinetics; 200 mg/day, AUC0-24, S2 200 mg/day, Day 18, mean±SD, n=3): 35 ± 4.6 µM·h
AUC(0-t) (Plasma pharmacokinetics; 200 mg/day, AUCt, S1 200 mg/day, Day 7, mean±SD, n=6): 63.5 ± 9.04 µM·h
AUC(0-t) (Plasma pharmacokinetics; 200 mg/day, AUCt, S2 200 mg/day, Day 18, mean±SD, n=3): 63.6 ± 17.5 µM·h
Cmax (Plasma pharmacokinetics; 200 mg/day, S1 200 mg/day, Day 1, mean±SD, n=6): 0.7 ± 0.3 µM
Cmax (Plasma pharmacokinetics; 200 mg/day, S1 200 mg/day, Day 7, mean±SD, n=6): 1.7 ± 0.2 µM
Cmax (Plasma pharmacokinetics; 200 mg/day, S2 200 mg/day, Day 1, mean±SD, n=3): 1 ± 0.4 µM
Cmax (Plasma pharmacokinetics; 200 mg/day, S2 200 mg/day, Day 18, mean±SD, n=3): 2.5 ± 0.5 µM
Vd/F (Plasma pharmacokinetics; 200 mg/day, S1 200 mg/day, mean±SD, n=6): 721 ± 207 L
Vd/F (Plasma pharmacokinetics; 200 mg/day, S2 200 mg/day, mean±SD, n=3): 473 ± 68.4 L
half-life (Plasma pharmacokinetics; 200 mg/day, t1/2,z, S1 200 mg/day, mean±SD, n=6): 32.4 ± 4.79 h
half-life (Plasma pharmacokinetics; 200 mg/day, t1/2,z, S2 200 mg/day, mean±SD, n=3): 25.8 ± 1.46 h
AUC(0-t) (Plasma pharmacokinetics; 300 mg/day, AUC0-24, S1 300 mg/day, Day 1, n=1): 23 µM·h
AUC(0-t) (Plasma pharmacokinetics; 300 mg/day, AUC0-24, S1 300 mg/day, Day 7, n=1): 84 µM·h
AUC(0-t) (Plasma pharmacokinetics; 300 mg/day, AUCt, S1 300 mg/day, Day 7, n=1): 168 µM·h
Cmax (Plasma pharmacokinetics; 300 mg/day, S1 300 mg/day, Day 1, n=1): 1.2 µM
Cmax (Plasma pharmacokinetics; 300 mg/day, S1 300 mg/day, Day 7, n=1): 5.1 µM
Vd/F (Plasma pharmacokinetics; 300 mg/day, S1 300 mg/day, n=1): 348 L
half-life (Plasma pharmacokinetics; 300 mg/day, t1/2,z, S1 300 mg/day, n=1): 31 h
half-life (Plasma pharmacokinetics; half-life, terminal, overall): ~33 h
oral absorption (Plasma pharmacokinetics; in vivo, po): good oral absorption
modulation of CDK related biomarkers Cyclin A2, Cyclin B1 and Ki67 [2]: down modulation
IC50 (CDK2/Cyclin A complex): 0.045 µM
inhibitory activity towards CDK1 (CDK1): inhibitory activity
inhibitory activity towards CDK2 (CDK2): inhibitory activity
inhibitory activity towards CDK4 (CDK4): inhibitory activity
inhibitory activity towards CDK5 (CDK5): inhibitory activity
inhibitory activity towards CDK7 (CDK7): inhibitory activity
neurological effects in animals (animals): tremors and increased reactivity to external stimuli
